According to ChEMBL document CHEMBL3124866, “Small molecular antibacterial peptoid mimics: the simpler the better!” (J Med Chem, 2014):
Converted amounts (≈) assume the structure as drawn.

Tests used:
[1] = Retention time of the compound by HPLC analysis; type: physicochemical
[2] = Hemolytic activity in human erythrocytes after 1 hr by spectrophotometric analysis; type: ADME, cell-based, Erythrocyte
Summary of the method: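 Heparinized fresh human erythrocytes at 5 vol% in PBS pH 7.4 were mixed 3:1 with serially diluted compound and held 1 h at 37 °C. Plates were centrifuged and supernatant A540 read. Hemolysis was scaled between an untreated control and a Triton X-100 (100% lysis) control. HC50 is the mean of at least two independent triplicate experiments.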

[3] = system: Klebsiella pneumoniae; assay: Antibacterial activity against beta-lactam-resistant Klebsiella pneumoniae ATCC 700603 after 24 hrs by broth microdilution assay; type: functional
Summary of the method: (§1)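 MIC by broth microdilution. Cultures were grown 6 h to ~10^9 cfu/mL, then diluted to 10^5 cfu/mL. Media: yeast-dextrose broth for MRSA, BHI for VRE, and beef extract/peptone nutrient broth for K. pneumoniae. Compounds were serially diluted in water, 50 µL added to 150 µL cells, and incubated 24 h at 37 °C. OD600 triplicates were sigmoid-fitted; MIC is the point where OD equals the no-bacteria control. Mean ± SEM of ≥2 experiments.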

[4] = system: Enterococcus faecium; assay: Antibacterial activity against vancomycin-resistant Enterococcus faecium ATCC 51559 after 24 hrs by broth microdilution assay; type: functional; summary of the method: as §1
[5] = system: Staphylococcus aureus; assay: Antibacterial activity against methicillin-resistant Staphylococcus aureus ATCC 33591 after 24 hrs by broth microdilution assay; type: functional; summary of the method: as §1
[6] = system: Pseudomonas aeruginosa; assay: Antibacterial activity against drug-sensitive Pseudomonas aeruginosa ATCC 4676 after 24 hrs by broth microdilution assay; type: functional
Summary of the method: (§2)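 Bacteria grown 6 h to ~10^9 cfu/mL and diluted to 10^5 cfu/mL in nutrient media. Growth media were LB (E. coli), yeast-dextrose broth (S. aureus, P. aeruginosa) and BHI (E. faecium). Compound was serially diluted in water and added 1:3 to bacteria, then incubated 37 °C for 24 h with OD600 read-out. Triplicate ODs were sigmoid-fitted; MIC was taken where OD matched the no-bacteria control. At least two independent experiments.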

[7] = system: Escherichia coli; assay: Antibacterial activity against drug-sensitive Escherichia coli MTCC 443 after 24 hrs by broth microdilution assay; type: functional; summary of the method: as §2
[8] = system: Enterococcus faecium; assay: Antibacterial activity against drug-sensitive Enterococcus faecium ATCC 19634 after 24 hrs by broth microdilution assay; type: functional; summary of the method: as §2
[9] = system: Staphylococcus aureus; assay: Antibacterial activity against drug-sensitive Staphylococcus aureus MTCC 737 after 24 hrs by broth microdilution assay; type: functional; summary of the method: as §2
[10] = system: Escherichia coli; assay: Ratio of MSI-78 MIC to compound MIC for Escherichia coli; type: functional

Row | Compound | Retention_time [1] [min] | HC50 at 1 h [2] [µg/mL] | MIC ([3]; ATCC 700603, 24 h) [µg/mL] | MIC ([4]; ATCC 51559, 24 h) [µg/mL] | MIC ([5]; ATCC 33591, 24 h) [µg/mL] | MIC ([6]; ATCC 4676, 24 h) [µg/mL] | MIC ([7]; MTCC 443, 24 h) [µg/mL] | MIC ([8]; ATCC 19634, 24 h) [µg/mL] | MIC ([9]; MTCC 737, 24 h) [µg/mL] | Ratio [10] | MIC [3] [µg/mL] | MIC [4] [µg/mL] | MIC [5] [µg/mL] | MIC [6] [µg/mL] | MIC [7] [µg/mL] | MIC [8] [µg/mL] | MIC [9] [µg/mL]
1 | CCCCCCCCCCCCN(Cc1cccc2ccccc12)C(=O)[C@@H](N)CCCCN.O=C(O)C(F)(F)F.O=C(O)C(F)(F)F | 15.1 | 56 | 4 | 3.4 | 2.7 | 3.2 | 3.1 | 1.6 | 3 |  |  |  |  |  |  |  | 
2 | CCCCCCCCN(Cc1cccc2ccccc12)C(=O)[C@@H](N)CCCCN.O=C(O)C(F)(F)F.O=C(O)C(F)(F)F | 12.9 | 60 | 13 | 7 | 4.4 | 5.4 | 5 | 5.5 | 6.3 |  |  |  |  |  |  |  | 
3 | CCCCCCCCCCN(Cc1ccccc1)C(=O)[C@@H](N)CCCCN.O=C(O)C(F)(F)F.O=C(O)C(F)(F)F | 13.4 | 95 | 31 | 5.8 | 15.7 | 4 | 6.5 | 6.5 | 5.7 |  |  |  |  |  |  |  | 
4 | CCCCCCCCCCCCN(Cc1ccccc1)C(=O)[C@@H](N)CCCCN.O=C(O)C(F)(F)F.O=C(O)C(F)(F)F | 14.5 | 45 |  | 3.3 | 2.9 | 4 | 5 | 2.6 | 2.7 |  |  |  |  |  |  |  | 
5 | CCCCCCCCN(Cc1ccccc1)C(=O)[C@@H](N)CCCCN.O=C(O)C(F)(F)F.O=C(O)C(F)(F)F | 12.1 | 325 | > 100 | > 100 | > 100 | 60 | 51 | 60 | 46 |  |  |  |  |  |  |  | 
6 | CCCCN(Cc1c2ccccc2c(Cl)c2ccccc12)C(=O)[C@@H](N)CCCCN.O=C(O)C(F)(F)F.O=C(O)C(F)(F)F | 12.4 | 91 | 17 | 5.3 | 6.3 | 1.9 | 4.8 | 4.5 | 5.3 |  |  |  |  |  |  |  | 
7 | CCCCCCCCN(Cc1c2ccccc2c(Cl)c2ccccc12)C(=O)[C@@H](N)CCCCN.O=C(O)C(F)(F)F.O=C(O)C(F)(F)F | 14.6 | 64 | 4.3 | 3 | 2.3 | 3.8 | 2.9 | 2.5 | 2.2 | 5 |  |  |  |  |  |  | 
8 | CN[C@H](CC(C)C)C(=O)N[C@H]1C(=O)N[C@@H](CC(N)=O)C(=O)N[C@H]2C(=O)N[C@H]3C(=O)N[C@H](C(=O)N[C@H](C(=O)O)c4cc(O)cc(O)c4-c4cc3ccc4O)[C@H](O)c3ccc(c(Cl)c3)Oc3cc2cc(c3O[C@@H]2O[C@H](CO)[C@@H](O)[C@H](O)[C@H]2O[C@H]2C[C@](C)(N)[C@H](O)[C@H](C)O2)Oc2ccc(cc2Cl)[C@H]1O [VANCOMYCIN] |  |  |  | > 100 | 0.9 (≈ 0.621 µM) |  |  | 0.87 (≈ 0.6 µM) | 0.9 (≈ 0.621 µM) |  |  |  |  |  |  |  | 
9 | CCCCCCCCCCCCCCN(Cc1ccccc1)C(=O)[C@@H](N)CCCCN.O=C(O)C(F)(F)F.O=C(O)C(F)(F)F | 15.8 | 50 | 4 | 2.5 | 2.5 | 2.8 | 3.1 | 2 | 3.1 |  |  |  |  |  |  |  | 
10 | CCCCN(Cc1cccc2ccccc12)C(=O)[C@@H](N)CCCCN.O=C(O)C(F)(F)F.O=C(O)C(F)(F)F | 10.8 | > 1000 | > 100 | > 100 | > 100 | > 100 | > 100 | > 100 | > 100 |  |  |  |  |  |  |  | 
11 | CCCCN(Cc1ccccc1)C(=O)[C@@H](N)CCCCN.O=C(O)C(F)(F)F.O=C(O)C(F)(F)F | 9.4 | > 1000 | > 100 |  | > 100 | > 100 | > 100 | > 100 | > 100 |  |  |  |  |  |  |  | 
12 | CCCCCCN(Cc1ccccc1)C(=O)[C@@H](N)CCCCN.O=C(O)C(F)(F)F.O=C(O)C(F)(F)F | 10.6 | > 1000 | > 100 |  | > 100 | > 100 | > 100 | > 100 | > 100 |  |  |  |  |  |  |  | 
13 | COLISTIN |  |  |  |  |  |  |  |  |  |  | 1.2 | > 100 | 54 | 0.4 | 0.4 | > 100 | 20
14 | CCCCCCCCCCN(Cc1cccc2ccccc12)C(=O)[C@@H](N)CCCCN.O=C(O)C(F)(F)F.O=C(O)C(F)(F)F | 14.2 | 54 | 5.8 | 1.6 | 2.6 | 3 | 4 | 3.5 | 2.5 |  |  |  |  |  |  |  | 
15 | CCN(Cc1c2ccccc2c(Cl)c2ccccc12)C(=O)[C@@H](N)CCCCN.O=C(O)C(F)(F)F.O=C(O)C(F)(F)F | 11.8 | 118 | 31 | 7.2 | 21 | 4 | 25 | 13.6 | 11 |  |  |  |  |  |  |  | 
16 | CCCCCCCCCCN(Cc1c2ccccc2c(Cl)c2ccccc12)C(=O)[C@@H](N)CCCCN.O=C(O)C(F)(F)F.O=C(O)C(F)(F)F | 15.6 | 71 | 7.6 | 5.6 | 4.6 | 11 | 26 | 4.9 | 7.1 |  |  |  |  |  |  |  | 
